Common to all, as to type: functional, organism-based
Assay [1] has as its system Leishmania infantum. In words: Antileishmanial activity against GFP-tagged at COOH terminus Leishmania infantum promastigotes overexpressing LiABCG6 assessed as cell viability after 72 hrs by MTT assay. In a few lines:
(§1)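 L. infantum promastigotes (strain MHOM/ES/1993/BCN-99) grown at 28°C in modified RPMI 1640 with 20% heat-inactivated fetal bovine serum. Drug sensitivity was measured by MTT-based assay. IC50 was taken as the drug concentration giving half-maximal inhibition of cellular growth rate.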
A general note: Tetrazolium dyes change colour on reduction, which living cells bring about.

Assay [2] has as its system Leishmania infantum. In words: Antileishmanial activity against GFP-tagged at NH2 terminus Leishmania infantum promastigotes overexpressing LiABCG6 assessed as cell viability after 72 hrs by MTT assay. In a few lines: as §1
For assay [3], the system named is Leishmania infantum. In words: Antileishmanial activity against Leishmania infantum promastigotes overexpressing LiABCG6 assessed as cell viability after 72 hrs by MTT assay. In a few lines:
as §1

The term IC50 denotes the concentration at which inhibition is half-maximal. As for `CCCCCCCCCCCCCCCCCCOCC(COP(=O)([O-])OCC[N+](C)(C)C)OC` (configuration not stated) [EDELFOSINE], the IC50 in assay [1] worked out at 12.9 µM; in assay [2], 4.8 µM; in assay [3] it was 11.3 µM.
Consider `CCCCCCCCCCCCCCCCCCOP(=O)([O-])OC1CC[N+](C)(C)CC1` [PERIFOSINE], for which the figures for the IC50 in assay [1], in assay [2] and in assay [3] were 12.2 µM, 4.2 µM and 11 µM, respectively.
As for `OC(c1cc(C(F)(F)F)nc2c(C(F)(F)F)cccc12)C1CCCCN1` (configuration not stated) [MEFLOQUINE], in assay [3], the IC50 amounted to 7 µM.
As for `CCN(CC)CCCC(C)Nc1ccnc2cc(Cl)ccc12` (configuration not stated) [CHLOROQUINE], in assay [3], the IC50 is 24.1 µM.
Regarding `CCCCCCCCCCCCCCCCOP(=O)([O-])OCC[N+](C)(C)C` [MILTEFOSINE], the IC50 in assay [1] amounted to 13.6 µM; in assay [2], 5.6 µM; in assay [3] it was 12.9 µM.
As for `COc1cc(NC(C)CCCN)c2ncccc2c1` (configuration not stated) [PRIMAQUINE], the IC50 in assay [3] is 54.9 µM.
On the same count and under the same terms, under `CC[C@@]1(O)C(=O)OCc2c1cc1n(c2=O)Cc2cc3ccccc3nc2-1` [CAMPTOTHECIN] stands 34.4 µM.
Regarding `CCN(CC)CCCCCCNc1cc(OC)cc2c(C)ccnc12` [SITAMAQUINE], the IC50 came out at 15.2 µM in assay [1], 7.8 µM in assay [2] and 14.3 µM in assay [3].
With `CC(=O)N1CCN(c2ccc(OCC3COC(Cn4ccnc4)(c4ccc(Cl)cc4Cl)O3)cc2)CC1` (configuration not stated) [KETOCONAZOLE], the IC50 in assay [3] worked out at 19.3 µM.

The values above are taken from ChEMBL document CHEMBL1275503, “Characterization of an ABCG-like transporter from the protozoan parasite Leishmania with a role in drug resistance and transbilayer lipid movement” (Antimicrob Agents Chemother, 2008).
